Experimental data reported in ChEMBL document CHEMBL2150858 (J Med Chem, 2011).
Values after ≈ are worked out from the molar mass of the structure shown. Active and inactive are the calls of the source. No cut-off for these calls is given here.

Assays:
[1] = biological target: Casein kinase I isoform alpha (Sus scrofa, UniProt O19175); assay: Inhibition of porcine brain CK1 using RRKHAAIGpSAYSITA as substrate
[2] = biological target: T1, 72 kDa type IV collagenase (Homo sapiens, UniProt P08253); assay: Inhibition of MMP2
Method in brief: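 Fluorogenic substrate assay on MMP-2 (5 ng/mL enzyme solution) in TNC buffer (50 mM Tris-HCl pH 7.5, 150 mM NaCl, 10 mM CaCl2, 0.05% Brij-35). Enzyme preincubated with compound for 10 min at 37 °C, then substrate solution (10 μM) added. Fluorescence read at ex 328/em 393 nm after 3 h at 37 °C. An enzyme-free blank was subtracted; batimastat served as positive control and 1% DMSO as negative.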
Target sequence in this assay (P08253 whole entry): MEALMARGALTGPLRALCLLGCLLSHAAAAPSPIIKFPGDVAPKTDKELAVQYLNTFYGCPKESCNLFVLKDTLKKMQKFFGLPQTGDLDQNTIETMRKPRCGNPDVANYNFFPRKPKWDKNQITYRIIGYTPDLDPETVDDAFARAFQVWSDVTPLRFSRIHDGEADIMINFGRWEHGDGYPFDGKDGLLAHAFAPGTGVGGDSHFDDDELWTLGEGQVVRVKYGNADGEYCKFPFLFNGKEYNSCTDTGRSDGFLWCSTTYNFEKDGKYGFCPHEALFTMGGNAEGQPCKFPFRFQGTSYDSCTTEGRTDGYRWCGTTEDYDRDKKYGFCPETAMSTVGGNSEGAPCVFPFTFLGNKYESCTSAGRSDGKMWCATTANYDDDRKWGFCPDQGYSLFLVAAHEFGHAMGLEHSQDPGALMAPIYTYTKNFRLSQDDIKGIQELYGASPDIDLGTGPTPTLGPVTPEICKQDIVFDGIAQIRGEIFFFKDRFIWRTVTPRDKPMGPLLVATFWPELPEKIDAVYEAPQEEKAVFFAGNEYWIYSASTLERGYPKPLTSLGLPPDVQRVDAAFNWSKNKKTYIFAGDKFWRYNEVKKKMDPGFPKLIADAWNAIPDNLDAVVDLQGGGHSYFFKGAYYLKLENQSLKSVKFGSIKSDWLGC

Interstitial collagenase = Interstitial collagenase (Homo sapiens, UniProt P03956); assay: Inhibition of MMP1
Chain of Interstitial collagenase (P03956 whole entry): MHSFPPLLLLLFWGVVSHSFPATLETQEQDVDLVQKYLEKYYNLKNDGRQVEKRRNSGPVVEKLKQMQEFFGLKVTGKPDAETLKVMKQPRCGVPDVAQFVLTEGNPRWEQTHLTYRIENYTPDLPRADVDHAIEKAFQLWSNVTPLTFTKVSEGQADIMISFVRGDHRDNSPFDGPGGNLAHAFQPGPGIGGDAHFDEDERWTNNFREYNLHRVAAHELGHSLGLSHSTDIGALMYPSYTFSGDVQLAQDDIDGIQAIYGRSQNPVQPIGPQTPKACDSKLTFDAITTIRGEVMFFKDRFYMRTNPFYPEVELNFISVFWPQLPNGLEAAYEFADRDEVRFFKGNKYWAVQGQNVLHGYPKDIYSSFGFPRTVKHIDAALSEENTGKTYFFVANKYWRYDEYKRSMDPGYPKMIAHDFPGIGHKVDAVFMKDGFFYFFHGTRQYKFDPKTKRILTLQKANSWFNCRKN

[3] = biological target: Macrophage metalloelastase (Homo sapiens, UniProt P39900); assay: Inhibition of MMP12
[4] = biological target: Matrix metalloproteinase-9 (Homo sapiens, UniProt P14780); assay: Inhibition of MMP9
Chain of Matrix metalloproteinase-9 (P14780 whole entry): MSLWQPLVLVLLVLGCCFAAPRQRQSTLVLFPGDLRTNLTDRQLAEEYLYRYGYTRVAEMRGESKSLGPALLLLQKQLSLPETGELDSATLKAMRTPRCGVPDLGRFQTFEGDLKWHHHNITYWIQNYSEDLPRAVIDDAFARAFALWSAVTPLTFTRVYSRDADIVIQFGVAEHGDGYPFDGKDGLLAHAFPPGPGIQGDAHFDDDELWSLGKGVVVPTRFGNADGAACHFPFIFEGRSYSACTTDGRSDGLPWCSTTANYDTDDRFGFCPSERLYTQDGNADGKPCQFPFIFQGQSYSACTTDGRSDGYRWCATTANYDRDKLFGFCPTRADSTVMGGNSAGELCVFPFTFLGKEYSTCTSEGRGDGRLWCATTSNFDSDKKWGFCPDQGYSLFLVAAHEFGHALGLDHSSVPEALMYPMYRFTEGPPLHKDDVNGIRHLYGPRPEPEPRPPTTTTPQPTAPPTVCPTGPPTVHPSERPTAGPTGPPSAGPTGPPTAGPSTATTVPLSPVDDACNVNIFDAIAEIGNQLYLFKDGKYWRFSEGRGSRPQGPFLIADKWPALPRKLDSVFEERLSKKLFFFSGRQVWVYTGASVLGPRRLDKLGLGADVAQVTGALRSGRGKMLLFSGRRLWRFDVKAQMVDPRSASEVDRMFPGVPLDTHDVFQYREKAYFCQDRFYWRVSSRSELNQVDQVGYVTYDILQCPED

Neutrophil collagenase = Neutrophil collagenase (Homo sapiens, UniProt P22894); assay: Inhibition of MMP8
Collagenase 3 = Collagenase 3 (Homo sapiens, UniProt P45452); assay: Inhibition of MMP13
[5] = biological target: T1, 72 kDa type IV collagenase; assay: Inhibition of human recombinant MMP2 using MOCAc-Pro-Leu-Gly-Leu-A2pr(Dnp)-Ala-Arg- NH2 as substrate preincubated for 10 mins measured after 3 hrs by fluorescence assay
Method in brief: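 Fluorogenic MMP-2 inhibition in TNC buffer (50 mM Tris-HCl pH 7.5, 150 mM NaCl, 10 mM CaCl2, 0.02% NaN3, 0.05% Brij-35). Enzyme stock 5 ng/mL preincubated with compound 10 min at 37 °C. Reaction started with substrate solution (10 μM), incubated 3 h at 37 °C. Read at ex 328/em 393 nm. No-enzyme blank subtracted. Batimastat positive control; 1% DMSO negative control.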
Target sequence in this assay (P08253 whole entry): as the sequence (P08253 whole entry) above

[6] = biological target: Dual specificity tyrosine-phosphorylation-regulated kinase 1A (Rattus norvegicus, UniProt Q63470); assay: Inhibition of rat recombinant GST-fused DYRK1A expressed in Escherichia coli using [gamma-32P] ATP after 30 mins by scintillation counting
Method in brief: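 DYRK1A purified by glutathione-agarose affinity chromatography. Product captured on P81 phosphocellulose and washed in phosphoric acid. Blank subtracted; activity expressed as % of uninhibited.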

[7] = biological target: T2, Matrix metalloproteinase-14 (Homo sapiens, UniProt P50281); assay: Inhibition of MMP14 using MOCAc-Pro-Leu-Gly-Leu-A2pr(Dnp)-Ala-Arg- NH2 as substrate preincubated for 10 mins measured after 3 hrs by fluorescence assay
Method in brief: (§1)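 Fluorogenic MMP assay (modified Knight method) in TNC buffer: 50 mM Tris-HCl pH 7.5, 150 mM NaCl, 10 mM CaCl2, 0.05% Brij-35. Enzyme stock was 5 ng/mL for MMP-2 and 40 ng/mL for MT1-MMP, preincubated with sample 10 min at 37 °C. Substrate solution at 10 μM was added, then incubated 3 h at 37 °C. Fluorescence read at ex 328/em 393 nm; a no-enzyme blank was subtracted. Controls were batimastat and 1% DMSO.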

[8] = biological target: T3, Serine/threonine-protein kinase pim-1 (Homo sapiens, UniProt P11309); assay: Inhibition of human recombinant PIM1 using [gamma-32P] ATP after 30 mins by scintillation counting
Method in brief: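 Human recombinant Pim1 was run with histone H1 substrate under the CDK1/CDK5 conditions: 15 μM [γ-32P]ATP at 30 °C for 30 min. Phosphocellulose filter binding and scintillation counting followed. Activity was expressed as % of maximal after blank subtraction, with DMSO controls.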

[9] = biological target: T2, Matrix metalloproteinase-14; assay: Inhibition of MMP14 using MOCAc-Pro-Leu-Gly-Leu-A2pr(Dnp)-Ala-Arg- NH2 as substrate at 20 ug/ml preincubated for 10 mins measured after 3 hrs by fluorescence assay; method in brief: as §1
[10] = biological target: Calcium/calmodulin-dependent protein kinase kinase 2 (Homo sapiens, UniProt Q96RR4); assay: Binding affinity to CAMKK2
Method in brief: (§2)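 Compounds were diluted from 40× DMSO stocks, 11 concentrations plus blank in duplicate. Incubation 1 h at room temperature with shaking in SeaBlock/PBS/Tween 20/DTT buffer, then bead wash. Kd determined; 40000 nM denotes no binding.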

NCI60 = assay: Growth inhibition of human NCI60 cells at 1 to 10 uM; format: functional, cell-based
[11] = Toxicity in human NCI-H460 cells; format: cell-based; conditions: read-out: LD50 (the source's name)
Method in brief: (§3)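 NCI-60 human cancer cell line screen, two-stage. All lines first receive a single 10 μM dose. Selected compounds then go to a five-concentration assay spanning 100 μM to 10 nM, with 48 h exposure. LD50 (cell kill) is derived from the dose-response and kept separate from GI50 (growth retardation without cell death).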

[12] = Binding affinity to DYRK2 assessed as ATP binding remaining at 10 uM
Method in brief: (§4)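 Ambit phage-display competition binding against immobilized ATP-site ligands. Kinase-tagged T7 phage or HEK-293-expressed DNA-tagged kinases were incubated with liganded streptavidin beads and compound at 10 μM, 1 h at room temperature with shaking. After washing, retained kinase was quantified; readout is percent of control binding remaining.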

[13] = Toxicity in human Caki1 cells; format: cell-based, CAKI-1; conditions: read-out: LD50 (the source's name); method in brief: as §3
CAKI-1 = assay: Growth inhibition of human Caki1 cells at 10 uM; format: functional; conditions: read-out: GI
[14] = biological target: T3, Serine/threonine-protein kinase pim-1; assay: Inhibition of human recombinant PIM1 using [gamma-32P] ATP at 100 uM after 30 mins by scintillation counting
Method in brief: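 Recombinant human Pim1 assayed as for CDK1/CDK5: histone H1 substrate, 15 μM [γ-32P]ATP final, 30 °C. Read by P81 filter binding and scintillation counting; activity expressed as percent of no-inhibitor control after blank subtraction.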
Target sequence in this assay (P11309 whole entry, looked up): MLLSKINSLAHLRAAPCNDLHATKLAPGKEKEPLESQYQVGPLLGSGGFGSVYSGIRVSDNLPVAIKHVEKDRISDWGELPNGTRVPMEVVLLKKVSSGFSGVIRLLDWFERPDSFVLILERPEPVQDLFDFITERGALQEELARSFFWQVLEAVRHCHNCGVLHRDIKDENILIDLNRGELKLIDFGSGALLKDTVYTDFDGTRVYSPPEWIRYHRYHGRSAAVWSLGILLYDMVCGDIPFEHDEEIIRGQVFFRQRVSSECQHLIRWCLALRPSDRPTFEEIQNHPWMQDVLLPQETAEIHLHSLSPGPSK

[15] = biological target: Calcium/calmodulin-dependent protein kinase kinase 1 (Homo sapiens, UniProt Q8N5S9); assay: Binding affinity to CAMKK1
Chain of Calcium/calmodulin-dependent protein kinase kinase 1 (Q8N5S9 whole entry): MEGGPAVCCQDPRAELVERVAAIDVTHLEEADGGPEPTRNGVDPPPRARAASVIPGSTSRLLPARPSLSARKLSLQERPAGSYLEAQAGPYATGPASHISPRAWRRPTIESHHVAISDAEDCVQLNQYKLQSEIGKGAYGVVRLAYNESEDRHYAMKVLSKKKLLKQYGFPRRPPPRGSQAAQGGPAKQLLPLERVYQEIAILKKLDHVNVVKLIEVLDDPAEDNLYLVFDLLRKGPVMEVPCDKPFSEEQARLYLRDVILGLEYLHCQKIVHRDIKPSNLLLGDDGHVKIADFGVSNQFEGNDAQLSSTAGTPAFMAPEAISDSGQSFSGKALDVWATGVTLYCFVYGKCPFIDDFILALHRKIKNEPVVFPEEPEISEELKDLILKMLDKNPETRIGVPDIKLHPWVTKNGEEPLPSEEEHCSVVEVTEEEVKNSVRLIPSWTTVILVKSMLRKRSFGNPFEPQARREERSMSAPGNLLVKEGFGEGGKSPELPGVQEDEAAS
Method in brief: (§5)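 Competition binding run by Ambit. They were mixed with ligand-loaded streptavidin magnetic beads and compound (40× DMSO stocks) in SeaBlock/PBS/Tween/DTT buffer. Incubation was 1 h at room temperature, then beads were washed. KD was determined from 11 concentrations plus a blank, in duplicate. A value of 40000 nM indicates no binding.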

Aorta [16] = assay: Antiangiogenic activity in Fischer rat aorta fragments assessed as vessel outgrowth at 100 ug/mL after 5 days relative to PI-88; format: functional
Aorta [17] = assay: Antiangiogenic activity in Fischer rat aorta fragments assessed as vessel outgrowth at 100 ug/mL after 5 days; format: functional; conditions: 120 h
Method in brief: (§6)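 Thoracic aorta rings (1 mm cross-sections) from 3–9 month-old female Fischer rats, each embedded in fibrin gel with 5 μg/mL aprotinin. Compound added from DMSO stock, max final 100 μg/mL, six replicates; 0.1% DMSO vehicle control. Grown 5 days at 37 °C in 5% CO2, medium changed on day 4. On day 5, microvessel outgrowth was scored manually at 40× as percent of field occupied.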

[18] = Inhibition of GSK3 at 100 uM
[19] = biological target: Protein kinase C epsilon type (Homo sapiens, UniProt Q02156); assay: Binding affinity to PRKCE; method in brief: as §5
Chain of Protein kinase C epsilon type (Q02156 whole entry, the tested form may be a part): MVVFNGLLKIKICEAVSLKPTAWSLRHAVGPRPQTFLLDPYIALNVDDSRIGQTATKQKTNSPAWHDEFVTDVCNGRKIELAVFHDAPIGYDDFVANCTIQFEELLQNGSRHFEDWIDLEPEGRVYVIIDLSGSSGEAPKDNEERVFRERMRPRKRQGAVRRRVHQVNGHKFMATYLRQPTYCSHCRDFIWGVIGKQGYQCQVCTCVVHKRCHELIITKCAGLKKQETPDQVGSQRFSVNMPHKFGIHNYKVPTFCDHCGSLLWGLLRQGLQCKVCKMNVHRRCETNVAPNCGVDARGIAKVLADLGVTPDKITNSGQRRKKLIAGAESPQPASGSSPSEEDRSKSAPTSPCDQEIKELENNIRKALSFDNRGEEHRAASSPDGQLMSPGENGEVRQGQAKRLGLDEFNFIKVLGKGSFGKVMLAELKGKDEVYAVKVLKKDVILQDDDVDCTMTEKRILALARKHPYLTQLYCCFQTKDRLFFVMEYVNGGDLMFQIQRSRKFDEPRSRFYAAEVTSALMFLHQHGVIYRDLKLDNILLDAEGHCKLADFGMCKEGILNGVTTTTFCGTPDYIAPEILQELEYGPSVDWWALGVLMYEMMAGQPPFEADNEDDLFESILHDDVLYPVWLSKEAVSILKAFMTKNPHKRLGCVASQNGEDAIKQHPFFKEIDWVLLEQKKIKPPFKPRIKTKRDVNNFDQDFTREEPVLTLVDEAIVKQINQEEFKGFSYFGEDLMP

Aorta [20] = assay: Antiangiogenic activity in Fischer rat aorta fragments assessed as vessel outgrowth after 5 days; format: functional, tissue-based; conditions: 120 h; method in brief: as §6
[21] = biological target: Non-receptor tyrosine-protein kinase TYK2 (Homo sapiens) (UniProt P29597); assay: Binding affinity to JH domain of TYK2 assessed as ATP binding remaining at 10 uM; method in brief: as §4
Aorta [22] = assay: Antiangiogenic activity in Fischer rat aorta fragments assessed as vessel outgrowth at 0.1 ug/mL after 5 days; format: functional; conditions: 120 h; method in brief: as §6
[23] = biological target: Calcium/calmodulin-dependent protein kinase type II subunit gamma (Homo sapiens, UniProt Q13555); assay: Binding affinity to CAMK2G; method in brief: as §2
[24] = Toxicity in human IGROV1 cells; format: cell-based, IGROV-1; conditions: read-out: LD50 (the source's name); method in brief: as §3
Aorta [25] = assay: Antiangiogenic activity in Fischer rat aorta fragments assessed as vessel outgrowth at 100 ug/mL after 5 days relative to ageladine-A sulfate; format: functional
[26] = biological target: T1, 72 kDa type IV collagenase; assay: Inhibition of human recombinant MMP2 using MOCAc-Pro-Leu-Gly-Leu-A2pr(Dnp)-Ala-Arg- NH2 as substrate at 20 ug/ml preincubated for 10 mins measured after 3 hrs by fluorescence assay; method in brief: as §1
[27] = Toxicity in human SK-MEL-5 cells; format: cell-based; conditions: read-out: LD50 (the source's name); method in brief: as §3
[28] = biological target: Mitogen-activated protein kinase kinase kinase 19 (Homo sapiens) (UniProt Q56UN5); assay: Binding affinity to YSK4 assessed as ATP binding remaining at 10 uM; method in brief: as §4
Chain of Mitogen-activated protein kinase kinase kinase 19 (Homo sapiens) (Q56UN5 whole entry, the tested form may be a part): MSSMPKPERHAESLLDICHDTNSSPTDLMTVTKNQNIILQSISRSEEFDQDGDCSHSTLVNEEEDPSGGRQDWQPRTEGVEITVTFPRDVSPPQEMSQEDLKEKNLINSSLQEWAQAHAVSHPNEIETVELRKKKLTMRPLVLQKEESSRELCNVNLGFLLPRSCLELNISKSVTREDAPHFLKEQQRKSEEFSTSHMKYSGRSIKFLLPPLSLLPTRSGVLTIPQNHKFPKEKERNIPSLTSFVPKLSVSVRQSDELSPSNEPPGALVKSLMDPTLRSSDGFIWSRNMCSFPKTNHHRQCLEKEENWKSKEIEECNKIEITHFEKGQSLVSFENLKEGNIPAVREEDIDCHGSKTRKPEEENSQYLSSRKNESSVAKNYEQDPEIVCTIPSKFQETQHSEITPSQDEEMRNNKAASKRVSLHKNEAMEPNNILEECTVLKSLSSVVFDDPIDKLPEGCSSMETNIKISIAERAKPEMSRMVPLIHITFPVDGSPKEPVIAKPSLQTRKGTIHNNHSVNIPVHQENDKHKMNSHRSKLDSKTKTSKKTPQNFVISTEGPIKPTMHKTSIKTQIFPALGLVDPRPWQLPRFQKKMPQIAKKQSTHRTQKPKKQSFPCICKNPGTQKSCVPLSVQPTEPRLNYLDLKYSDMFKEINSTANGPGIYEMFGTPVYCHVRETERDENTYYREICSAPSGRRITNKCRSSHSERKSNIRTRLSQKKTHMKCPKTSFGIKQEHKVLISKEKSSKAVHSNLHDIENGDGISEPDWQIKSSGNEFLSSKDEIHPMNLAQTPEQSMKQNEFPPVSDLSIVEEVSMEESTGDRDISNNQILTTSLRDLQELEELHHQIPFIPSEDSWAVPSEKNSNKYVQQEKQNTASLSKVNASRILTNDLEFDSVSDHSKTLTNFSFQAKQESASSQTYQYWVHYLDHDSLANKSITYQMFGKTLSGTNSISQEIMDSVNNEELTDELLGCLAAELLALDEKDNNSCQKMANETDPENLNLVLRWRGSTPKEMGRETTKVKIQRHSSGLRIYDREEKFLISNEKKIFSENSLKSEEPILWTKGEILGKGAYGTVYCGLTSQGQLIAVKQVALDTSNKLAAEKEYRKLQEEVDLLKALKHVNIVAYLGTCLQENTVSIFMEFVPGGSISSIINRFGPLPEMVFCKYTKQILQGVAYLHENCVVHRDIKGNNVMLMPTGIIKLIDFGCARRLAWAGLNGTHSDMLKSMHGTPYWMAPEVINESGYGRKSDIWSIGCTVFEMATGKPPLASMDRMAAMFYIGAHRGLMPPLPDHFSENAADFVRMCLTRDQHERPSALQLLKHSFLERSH

Aorta [29] = assay: Antiangiogenic activity in Fischer rat aorta fragments assessed as vessel outgrowth at 1 ug/mL after 5 days; format: functional; conditions: 120 h; method in brief: as §6
Aorta [30] = assay: Antiangiogenic activity in Fischer rat aorta fragments assessed as vessel outgrowth at 10 ug/mL after 5 days; format: functional; conditions: 120 h; method in brief: as §6
[31] = Toxicity in human M14 cells; format: cell-based; conditions: read-out: LD50 (the source's name); method in brief: as §3
Malme-3M = assay: Induction of cell growth in human MALME-3M cells at 10 uM; format: functional
[32] = biological target: Dual specificity tyrosine-phosphorylation-regulated kinase 1A (Homo sapiens) (UniProt Q13627); assay: Binding affinity to DYRK1A assessed as ATP binding remaining at 10 uM; method in brief: as §4

Chain of Casein kinase I isoform alpha (O19175 whole entry, canonical isoform): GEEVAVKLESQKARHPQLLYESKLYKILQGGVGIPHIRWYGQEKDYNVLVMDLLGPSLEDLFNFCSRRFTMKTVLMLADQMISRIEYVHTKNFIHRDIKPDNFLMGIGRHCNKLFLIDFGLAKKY

In the case of `Nc1nc2c(-c3cc(Br)c(Br)[nH]3)nccc2[nH]1` [AGELADINE A], the IC50 [1] is reported as 50 µM, the IC50 [2] is reported as 3.36 µM and the IC50 (Interstitial collagenase) is reported as 5.6 µM. For the same compound, the IC50 [3] was 0.924 µM, the IC50 [4] was 2.21 µM and the IC50 (Neutrophil collagenase) was 1.09 µM. It also gave an IC50 (Collagenase 3) of 1.32 µM, an IC50 [5] of 4.76 µM and an IC50 [6] of 30 µM. For the same compound, the IC50 [7] was 0.56 µM and the IC50 [8] was 10 µM.

With `Nc1nc2c(-c3ccccn3)nccc2[nH]1` the inhibition [9] was 6%, the Kd [10] was 40 µM and the “growth inhibition (GI)” value (NCI60) was “Active”. For the same compound, the CC50 [11] was 25 µM, the Activity [12] was “Active” and the CC50 [13] was 25 µM. For the same compound, the IC50 [1] was 10 µM, the inhibition of growth at 10 µM (CAKI-1) was 95% and the inhibition [14] was “inactive”. For the same compound, the Kd [15] was 40 µM, the “fold change (FC)” value (Aorta [16]) was 14 and the inhibition at 100 µg/mL (Aorta [17]) was 100%. For the same compound, the inhibition [18] was “inactive”, the Kd [19] was 40 µM and the IC50 (Aorta [20]) was 8 mg/L (≈ 37.9 µM). The Activity [21] was “Active”, the inhibition at 0.1 µg/mL (Aorta [22]) was 4% and the Kd [23] was 40 µM. For the same compound, the CC50 [24] was 25 µM, the “fold change (FC)” value (Aorta [25]) was 3 and the inhibition [26] was 22%. The CC50 [27] was 25 µM, the Activity [28] was “Active” and the inhibition at 1 µg/mL (Aorta [29]) was 16%. It also gave an inhibition at 10 µg/mL (Aorta [30]) of 56%, a CC50 [31] of 25 µM and an Activity (Malme-3M) of 30%. The Activity [32] was “Active”.
